Test results as given in ChEMBL document CHEMBL2429733, “Meroterpenoids with diverse ring systems from the sponge-associated fungus Alternaria sp. JJY-32” (J Nat Prod, 2013).
Structures can show the parent of a compound that is named as a salt. Activity calls are given as the source filed them. No cut-off for these calls is given here.

Experiments:
[1] = test system: HL-60; assay: Cytotoxicity against human HL60 cells; assay type: functional, cell-based
Procedure, shortened: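 Growth of human tumour cells measured by the MTT or SRB method, with adriamycin as the positive control.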

[2] = Inhibition of LPS-induced NF-kappaB (unknown origin) activation transfected in mouse RAW264.7 cells preincubated for 2 hrs followed by LPS challenge measured after 4 hrs by luciferase reporter gene assay; assay type: cell-based
Procedure, shortened: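 RAW264.7 cells were seeded at 2.5 × 10^5 per well and held at 37 °C for 24 h. They were then transiently transfected with pNF-κB-Luc plasmid (0.5 μg/well) using lipofectamine 2000. After 24 h, compounds were added for 2 h, then LPS (0.1 μg/mL) for a further 4 h. Read-out was Steady-Glo luciferase, with PDTC as the positive control, and IC50 was derived.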

[3] = test system: A549; assay: Cytotoxicity against human A549 cells

SMILES | Activity [1] | IC50 [2] | IC50 [3] | IC50 [1]
CO[C@@H]1C[C@H](O)C(O)=C(C/C=C(\C)CC/C=C(\C)CCCC(C)C(=O)O)C1=O (stereo partly drawn) | inactive | 42 µM |  | 
C/C(=C\CC[C@](C)(O)[C@@H]1CC2=C(CC[C@@H](O)C2=O)O1)CC/C=C(\C)C(=O)O | inactive | 85 µM |  | 
CO[C@@H]1C[C@H](O)C2=C(C[C@H]3[C@H](C(C)(O)CCC=C(C)C)CC[C@@]3(C)O2)C1=O (stereo partly drawn) [TRICYCLOALTERNARENE B] | inactive | 76 µM |  | 
COc1cccc2c1C(=O)c1c(O)c3c(c(O)c1C2=O)C[C@@](O)(C(=O)CO)C[C@@H]3O[C@H]1C[C@H](N)[C@H](O)[C@H](C)O1 [DOXORUBICIN] |  |  | 0.35 µM | 0.09 µM
C/C(=C\CC[C@@H](C)C1=CC[C@@]2(C)OC3=C(C[C@@H]12)C(=O)[C@H](O)CC3)CO | inactive | 50 µM |  | 
COc1ccc(O)c(C/C=C(\C)CC/C=C(\C)CC[C@@H](O)C(C)(C)O)c1O [(+)-MONOCYCLOALTERNARENE A] | inactive | 45 µM |  | 
CO[C@@H]1C[C@H](O)C(O)=C(C/C=C(\C)CC/C=C(\C)CC/C=C(\C)C(=O)O)C1=O | inactive | 58 µM |  | 
CC(C)=CCCC(C)(O)[C@@H]1CC[C@@]2(C)OC3=C(C[C@@H]12)C(=O)CC[C@H]3O (stereo partly drawn) [TRICYCLOALTERNARENE C] | inactive | 75 µM |  | 
CC(C)=CCC[C@H](C)[C@@H]1CC[C@](C)(O)[C@]12CC1=C(O2)[C@H](O)CCC1=O [TRICYCLOALTERNARENE A] | inactive | 52 µM |  | 
C/C(C=O)=C\CC[C@@H](C)C1=CC[C@@]2(C)OC3=C(C[C@@H]12)C(=O)[C@H](O)CC3 | inactive | 39 µM |  | 
S=C(S)N1CCCC1 [PYRROLIDINE DITHIOCARBAMIC ACID, AMMONIUM SALT] |  | 3 µM |  | 
C/C(=C\CC[C@]1(C)OC2=C(C[C@@H]1O)C(=O)[C@H](O)CC2)CC/C=C(\C)C(=O)O | inactive | > 100 µM |  | 
CC(C)=CCC[C@](C)(O)[C@H](O)CC[C@](C)(O)[C@@H]1CC2=C(CC[C@@H](O)C2=O)O1 | inactive | 62 µM |  | 
C/C(=C\Cc1cc(C(=O)O)cc(O)c1O)CC/C=C(\C)CC[C@@H](O)C(C)(C)O [(+)-MONOCYCLOALTERNARENE B] | inactive | 47 µM |  | 
C/C(=C\CC[C@](C)(O)[C@@H]1CC2=C(O1)[C@H](O)CCC2=O)CC/C=C(\C)C(=O)O | inactive | 67 µM |  | 
C/C(=C\CC[C@]1(C)OC2=C(C[C@@H]1O)C(=O)CC[C@H]2O)CC/C=C(\C)C(=O)O | inactive | > 100 µM |  | 
C/C(=C\CC[C@](C)(O)[C@@H]1CC2=C(CC[C@@H](O)C2=O)O1)CC[C@@H](O)C(C)(C)O | inactive | 70 µM |  | 
